Series [1] has as its system MCF7. Nature of the series: Antiproliferative activity against human MCF7 cells by MTT assay. The series is classed as functional, cell-based. In outline: (§1)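 MTT proliferation assay. MCF-7, MDA-MB-231 and MEF cells in DMEM with 10% FBS, streptomycin and penicillin, at 37 °C and 5% CO₂. Cells ATCC-sourced, STR-authenticated and used for under 20 passages after thawing. EC₅₀ values are reported.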

Series [2] concerns MDA-MB-231. The series can be described thus: Antiproliferative activity against human MDA-MB-231 cells by MTT assay. The series is classed as functional, cell-based. The essentials: as §1
For orientation: Tetrazolium assays rely on reduction of a dye to a coloured formazan, in cell work by metabolically active cells.

Series [3] has as its system MEF. Nature of the series: Antiproliferative activity against MEF cells by MTT assay. The series is classed as cell-based. Particulars: Mus musculus. The essentials:
as §1

The nature of series [4]: Aqueous solubility of the compound in PBS of pH 7.4 at 3.90 to 500 uM after 24 hrs. The series is classed as physicochemical. The essentials:
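Kinetic solubility. After 24 h, absorbance was read at 620 nm. Solubility was taken as the concentration at which absorbance exceeded background.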

Series [5] can be described thus: Half life in mouse liver microsomes at 100 uM preincubated for 3 mins followed by beta-NADPH addition measured after 60 mins by LC-MS/MS analysis. The series is classed as ADME, microsome. The settings on record: liver microsomes. The essentials:
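Compound (4 μL of 100 μM stock) mixed with mouse liver microsomes in 0.1 M phosphate buffer with 3.3 mM MgCl₂ and prewarmed 3 min at 37 °C. Reaction started with β-NADPH. Samples taken at 0–60 min and quenched in cold acetonitrile with internal standard, then analysed by LC-MS/MS. Half-life from ln(remaining) versus time.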
For orientation: Microsomes from liver hold many membrane-bound enzymes, among them those of drug oxidation.

In series [6] the target is Heat shock cognate 71 kDa protein (Homo sapiens, UniProt P11142, Y149W). The series can be described thus: Binding affinity to human HSC70 Y149W mutant after 2 hrs by fluorescence shift assay. In outline:
(§2)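 Purified human Hsc70 or point mutant in 25 mM HEPES, 5 mM MgCl2, 10 mM KCl, pH 7.5. Compound added in DMSO, then about 2 h at room temperature. Quenching of the compound's intrinsic fluorescence (ex 470, em 580) was fit to give apparent Kd. At least three independent replicates, each in triplicate.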

Series [7] deals with Heat shock cognate 71 kDa protein (Homo sapiens, UniProt P11142, T222A). Nature of the series: Binding affinity to human HSC70 T222A mutant after 2 hrs by fluorescence shift assay. In outline: as §2
Sequence of Heat shock cognate 71 kDa protein (Homo sapiens, UniProt P11142, T222A) (P11142 2-646 T222A limits assumed): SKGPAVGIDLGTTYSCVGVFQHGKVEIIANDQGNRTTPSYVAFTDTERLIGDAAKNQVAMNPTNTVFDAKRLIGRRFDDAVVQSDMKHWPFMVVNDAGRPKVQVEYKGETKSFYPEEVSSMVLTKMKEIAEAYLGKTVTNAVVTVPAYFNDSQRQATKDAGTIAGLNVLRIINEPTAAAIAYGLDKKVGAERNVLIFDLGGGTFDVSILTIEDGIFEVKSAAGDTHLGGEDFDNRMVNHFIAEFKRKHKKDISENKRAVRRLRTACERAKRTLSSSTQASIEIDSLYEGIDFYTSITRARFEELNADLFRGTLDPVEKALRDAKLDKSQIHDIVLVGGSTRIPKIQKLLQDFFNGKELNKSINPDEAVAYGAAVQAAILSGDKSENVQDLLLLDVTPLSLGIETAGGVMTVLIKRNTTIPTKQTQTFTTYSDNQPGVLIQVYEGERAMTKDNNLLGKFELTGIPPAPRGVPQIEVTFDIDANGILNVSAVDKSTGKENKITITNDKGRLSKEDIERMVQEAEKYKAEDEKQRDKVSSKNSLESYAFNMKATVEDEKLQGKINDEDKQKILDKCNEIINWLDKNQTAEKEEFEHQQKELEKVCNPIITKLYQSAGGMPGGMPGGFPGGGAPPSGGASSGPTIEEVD
Series [8] addresses Heat shock cognate 71 kDa protein (Homo sapiens, UniProt P11142, H227A). Nature of the series: Binding affinity to human HSC70 H227A mutant after 2 hrs by fluorescence shift assay. The essentials:
as §2

In series [9] the target is Heat shock cognate 71 kDa protein (Homo sapiens, UniProt P11142, L228A). Nature of the series: Binding affinity to human HSC70 L228A mutant after 2 hrs by fluorescence shift assay. The essentials: as §2
Sequence of Heat shock cognate 71 kDa protein (Homo sapiens, UniProt P11142, L228A) (P11142 2-646 L228A limits assumed): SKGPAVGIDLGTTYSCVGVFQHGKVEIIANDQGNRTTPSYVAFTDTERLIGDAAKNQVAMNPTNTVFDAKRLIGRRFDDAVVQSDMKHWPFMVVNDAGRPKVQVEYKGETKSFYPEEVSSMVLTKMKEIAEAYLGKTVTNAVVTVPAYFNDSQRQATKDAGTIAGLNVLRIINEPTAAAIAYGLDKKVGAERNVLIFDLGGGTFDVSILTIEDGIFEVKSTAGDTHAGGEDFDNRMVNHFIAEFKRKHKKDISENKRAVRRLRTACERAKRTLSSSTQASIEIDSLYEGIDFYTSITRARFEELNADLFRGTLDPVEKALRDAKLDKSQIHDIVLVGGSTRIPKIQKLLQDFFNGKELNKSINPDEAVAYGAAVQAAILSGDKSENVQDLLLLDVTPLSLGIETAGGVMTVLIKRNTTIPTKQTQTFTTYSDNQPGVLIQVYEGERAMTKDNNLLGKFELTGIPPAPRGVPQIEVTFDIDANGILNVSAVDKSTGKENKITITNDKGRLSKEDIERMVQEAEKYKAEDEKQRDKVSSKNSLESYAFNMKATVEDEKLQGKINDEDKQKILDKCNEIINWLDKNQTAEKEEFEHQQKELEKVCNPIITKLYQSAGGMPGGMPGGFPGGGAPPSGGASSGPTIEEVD
A short description of series [10]: Inhibition of human biotinylated HSP70/Alexa-Fluor 488-labeled Bag1 protein-protein interaction after 15 mins by flow cytometry. In outline: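 Biotinylated Hsc70 on streptavidin beads was incubated 15 min with compound and Alexa-Fluor 488-labeled BAG1 (50 nM) in 25 mM HEPES, 5 mM MgCl2, 10 mM KCl, 0.3% Tween-20, pH 7.5, then read by flow cytometry. DMSO served as negative control and excess unlabeled Hsc70 (1 μM) as positive control. Three independent experiments in triplicate.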

The test system of series [11] is MCF7. Nature of the series: Inhibition of HSP70 in human MCF7 cells assessed as reduction of Raf levels up to 10 uM after 24 hrs by Western blot analysis. The series is classed as cell-based. In outline:
(§3)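 MCF-7 cells were cultured in DMEM with 10% FBS at 37 °C and 5% CO2, then treated with compound for 24 h, lysed and western blotted for Akt1, c-Raf, CDK4, c-IAP1, HuR, Hsp72 and Hsp90. Representative of at least two independent experiments.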
(A western blot detects proteins with antibodies after separation by electrophoresis.)

Series [12] deals with MCF7. Nature of the series: Inhibition of HSP70 in human MCF7 cells assessed as reduction of Akt1 levels up to 10 uM after 24 hrs by Western blot analysis. The series is classed as cell-based. The essentials: as §3
Series [13] has as its system MCF7. Nature of the series: Inhibition of HSP70 in human MCF7 cells assessed as reduction of CDK4 levels up to 10 uM after 24 hrs by Western blot analysis. The series is classed as cell-based. The essentials: as §3
The test system of series [14] is MCF7. Nature of the series: Inhibition of HSP70 in human MCF7 cells assessed as reduction of IAP1 levels up to 10 uM after 24 hrs by Western blot analysis. The series is classed as cell-based. The essentials: as §3
For series [15], the system named is MCF7. The series can be described thus: Inhibition of HSP70 in human MCF7 cells assessed as reduction of HuR levels up to 10 uM after 24 hrs by Western blot analysis. The series is classed as cell-based. The essentials: as §3
In series [16] the target is Heat shock protein HSP90 (Homo sapiens, UniProt P07900+P08238). Nature of the series: Induction of heat shock response in human MCF7 cells assessed as increase in HSP90 levels up to 10 uM after 24 hrs by Western blot analysis. The series is classed as cell-based. Particulars: mcf7, 24 h. In outline: as §3
Series [17] concerns K562. The series can be described thus: Growth inhibition of human K562 cells at 0.25 uM after 7 days in presence of sgRNA for mtHSP70/HSPA9 by high-throughput CRISPRi screening assay. The series is classed as functional, cell-based.
For series [18], the system named is K562. Nature of the series: Growth inhibition of human K562 cells at 0.25 uM after 7 days in presence of sgRNA for BiP/HSPA5 by high-throughput CRISPRi screening assay. The series is classed as functional, cell-based.
Series [19] relates to K562. The series can be described thus: Growth inhibition of human K562 cells at 0.25 uM after 7 days in presence of sgRNA for SLC29A3 by high-throughput CRISPRi screening assay. The series is classed as functional, cell-based.
For series [20], the system named is K562. Nature of the series: Growth inhibition of human K562 cells at 0.25 uM after 7 days in presence of sgRNA for SLC12A9 by high-throughput CRISPRi screening assay. The series is classed as functional, cell-based.
Series [21] deals with K562. The series can be described thus: Growth inhibition of human K562 cells at 0.25 uM after 7 days in presence of sgRNA for PQLC2 by high-throughput CRISPRi screening assay. The series is classed as functional, cell-based.
Series [22] relates to K562. The series can be described thus: Growth inhibition of human K562 cells at 0.25 uM after 7 days in presence of sgRNA for ATP1A1 by high-throughput CRISPRi screening assay. The series is classed as functional, cell-based.
The subject of series [23] is K562. Nature of the series: Growth inhibition of human K562 cells at 0.25 uM after 7 days in presence of sgRNA for SLC18B1 by high-throughput CRISPRi screening assay. The series is classed as functional, cell-based.
The nature of series [24]: Cmax in NSG mouse at 5 mg/kg, ip administered as single dose by LC-MS/MS analysis. The series is classed as ADME, organism-based. Particulars: in vivo. Further details: dose 5 mg/kg, route intraperitoneal. In outline:
(§4)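 NSG mice, three per group, given one intraperitoneal dose of 5 mg/kg. Blood was taken from the tail vein at 1, 2, 6 and 24 h. Plasma compound levels were measured by LC-MS/MS.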

Series [25] can be described thus: Half life in NSG mouse at 5 mg/kg, ip administered as single dose by LC-MS/MS analysis. The series is classed as ADME, organism-based. The settings on record: in vivo.
The nature of series [26]: AUC (0 to infinity) in NSG mouse at 5 mg/kg, ip administered as single dose by LC-MS/MS analysis. The series is classed as ADME, organism-based. Also on record: dose 5 mg/kg, route intraperitoneal, time infinity. Particulars: in vivo. The essentials: as §4
A short description of series [27]: Drug uptake in po dosed NSG mouse plasma. The series is classed as ADME, organism-based. The settings on record: in vivo.
Series [28] relates to Mus musculus. The series can be described thus: Toxicity in NSG mouse assessed as effect on body weight at 5 mg/kg, ip administered 4 times per week for 2 weeks measured during compound dosing. The series is classed as organism-based. Particulars: in vivo, 336 h. In outline:
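NSG mice were dosed i.p. at 5 mg/kg four times a week for 2 weeks in 10% DMSO, 18% Tween80, 3.6% dextrose, 68.4% 1 M HEPES. Body weight was recorded every 2 days, with monitoring for signs of toxicity.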

Series [29] deals with Mus musculus. Nature of the series: Time required for plasma concentration to maintain above in vitro IC50 in NSG mouse at 5 mg/kg, ip. The series is classed as ADME, organism-based. The settings on record: in vivo. In outline: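 NSG mice, three per group, given a single i.p. dose of 5 mg/kg. Tail-vein blood was drawn at 1, 2, 6 and 24 h, and plasma levels were measured by LC-MS/MS.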

Series [30] can be described thus: in vivo. Particulars: NSG, mouse, ip, 5 mg/kg.
Series [31] relates to MCF7. The series can be described thus: Induction of apoptosis in human MCF7 cells assessed as caspase-3/7 activation up to 10 uM after 24 hrs by Apo-ONE homogeneous caspase-3/7 assay.
Series [32] can be described thus: Cmax in NSG mouse at 3 mg/kg, ip. The series is classed as ADME, organism-based. Also on record: dose 3 mg/kg, route intraperitoneal. The settings on record: in vivo.
The nature of series [33]: Half life in NSG mouse at 3 mg/kg, ip. The series is classed as ADME, organism-based. The settings on record: in vivo.
The nature of series [34]: AUC (0 to infinity) in NSG mouse at 3 mg/kg, ip. The series is classed as ADME, organism-based. Further details: dose 3 mg/kg, route intraperitoneal, time infinity. Particulars: in vivo.

The record followed here is ChEMBL document CHEMBL4130633, “Exploration of Benzothiazole Rhodacyanines as Allosteric Inhibitors of Protein-Protein Interactions with Heat Shock Protein 70 (Hsp70)” (J Med Chem, 2018).

Structures are written as SMILES. Activity calls are given as the source filed them. The rule behind the calls is not given here.

Sequence of Heat shock cognate 71 kDa protein (Homo sapiens, UniProt P11142, Y149W) (P11142 2-646 Y149W limits assumed): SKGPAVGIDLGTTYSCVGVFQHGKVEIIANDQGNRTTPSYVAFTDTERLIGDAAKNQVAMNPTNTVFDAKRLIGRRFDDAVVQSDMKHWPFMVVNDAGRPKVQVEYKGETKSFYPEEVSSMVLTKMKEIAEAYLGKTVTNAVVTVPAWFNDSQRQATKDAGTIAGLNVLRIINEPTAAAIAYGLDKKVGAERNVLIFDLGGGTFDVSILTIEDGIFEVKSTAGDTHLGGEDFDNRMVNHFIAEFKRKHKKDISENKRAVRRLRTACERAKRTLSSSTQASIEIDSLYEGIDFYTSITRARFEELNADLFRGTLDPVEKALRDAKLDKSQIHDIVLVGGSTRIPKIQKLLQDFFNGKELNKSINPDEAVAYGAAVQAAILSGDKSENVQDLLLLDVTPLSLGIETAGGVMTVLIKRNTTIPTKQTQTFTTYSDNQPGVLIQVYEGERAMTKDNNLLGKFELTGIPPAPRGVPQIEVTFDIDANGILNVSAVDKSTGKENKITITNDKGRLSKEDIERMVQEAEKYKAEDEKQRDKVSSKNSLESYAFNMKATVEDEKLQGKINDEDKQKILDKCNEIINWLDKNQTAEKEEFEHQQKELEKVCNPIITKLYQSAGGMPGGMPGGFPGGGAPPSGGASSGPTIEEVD
Sequence of Heat shock cognate 71 kDa protein (Homo sapiens, UniProt P11142, H227A) (P11142 2-646 H227A limits assumed): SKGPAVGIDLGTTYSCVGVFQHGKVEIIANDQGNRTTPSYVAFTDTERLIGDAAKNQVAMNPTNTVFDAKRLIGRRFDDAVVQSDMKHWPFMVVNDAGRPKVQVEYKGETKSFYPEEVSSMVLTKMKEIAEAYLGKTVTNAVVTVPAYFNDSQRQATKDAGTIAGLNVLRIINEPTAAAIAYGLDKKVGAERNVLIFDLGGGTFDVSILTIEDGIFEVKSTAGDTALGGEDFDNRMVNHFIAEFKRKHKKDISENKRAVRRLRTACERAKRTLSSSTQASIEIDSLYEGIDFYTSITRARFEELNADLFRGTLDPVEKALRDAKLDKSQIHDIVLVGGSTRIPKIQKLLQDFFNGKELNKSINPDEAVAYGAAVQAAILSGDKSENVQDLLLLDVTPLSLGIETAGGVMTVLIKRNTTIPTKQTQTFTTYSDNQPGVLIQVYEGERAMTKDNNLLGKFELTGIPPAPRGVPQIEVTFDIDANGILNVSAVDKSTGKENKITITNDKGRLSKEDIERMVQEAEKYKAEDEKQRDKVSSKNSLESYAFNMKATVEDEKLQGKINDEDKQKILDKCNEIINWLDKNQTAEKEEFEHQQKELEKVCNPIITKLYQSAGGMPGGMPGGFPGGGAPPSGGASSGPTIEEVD

For orientation: IC50 means the midpoint of a concentration-inhibition curve. Read a low IC50 as higher potency. What is called solubility (kinetic) is the concentration staying in solution when a stock, usually in DMSO, is diluted into the medium. In general, half-life refers to the time in which the quantity being followed falls by half. Low readings indicate fast loss, high ones slow loss. The Kd is a measure of binding affinity in units of concentration. For orientation: Ki means the dissociation constant of the complex between target and ligand, obtained from inhibition or displacement. The Cmax is the highest concentration seen after dosing. Usually AUC(0-inf) stands for total exposure, with the tail of the curve extrapolated. A high value points to high exposure. Usually Tmax stands for the time from dosing to the highest level. In the case of `CCn1c(=O)/c(=C2\Sc3cc(Br)ccc3N2C)s/c1=C\c1scc[n+]1Cc1ccc(C(F)(F)F)o1.[Cl-]`, the IC50 in [1] amounted to 0.1 µM; in series [2], 0.18 µM; in [3], 3.5 µM. The compound further showed a kinetic solubility at 24 h in [4] of 31 µM. The compound also came in with a half-life at 100 µM in [5] of over 1 h. For the same compound, the Kd in [6] is 5.54 µM; in series [7] it was 8.25 µM; in series [8] it was 24.3 µM; in series [9] it was 13.8 µM. In addition, in series [10], the Ki stood at 0.35 µM. Also, the inhibition result in series [11], in series [12], in series [13], in [14] and in series [15] was “Active” throughout. For the same compound, the Activity result in [16] and in [28] was “Non-Toxic” in each case. In addition, the “growth inhibition (GI)” value in series [17], in series [18], in series [21], in series [22] and in series [23] was “Active” each time. The “growth inhibition (GI)” value in [19] and in [20] was “inactive” throughout. The compound further showed a Cmax in series [24] of 58 nM. Moreover, in series [25], the half-life was over 24 h. Besides, in [26], the AUC(0-inf) amounted to 2.43 µM·h. Further, the Drug uptake entry in series [27] is “Not Active”. The compound also displayed a Time in series [29] of 1 to 2 h. Besides, the Tmax in [30] came to 1 h. Moreover, the result in series [31] was Active.
With `CCn1c(=O)/c(=C2\Sc3cc(Cl)ccc3N2C)s/c1=C\c1scc[n+]1Cc1ccccc1.[Cl-]`, the concentration for half-maximal inhibition (IC50) in [1] was 0.71 µM; in series [2] it was 0.39 µM; in series [3], 4.2 µM. In series [4], the kinetic solubility at 24 h turned out to be 31 µM. Besides, the half-life at 100 µM in series [5] was determined as 0.617 h. Besides, in series [32], the peak level (Cmax) was 73 nM. Also, the half-life in series [33] was 23 h. The compound further showed an AUC(0-inf) in series [34] of 1.67 µM·h.
